Laboratory results published in ChEMBL document CHEMBL4342493, “Design and Optimization of 3'-(Imidazo[1,2-a]pyrazin-3-yl)-[1,1'-biphenyl]-3-carboxamides as Selective DDR1 Inhibitors” (ACS Med Chem Lett, 2020).
pIC50, pKd: −log10 of the molar value.

Key:
[1] = molecular target: Epithelial discoidin domain-containing receptor 1 (Homo sapiens, UniProt Q08345); assay: Inhibition of recombinant human GST-tagged DDR1 catalytic domain (440 to 876 residues) expressed in baculovirus expression system using Fluorescein-poly GAT as substrate incubated for 1 hr in presence of ATP by LanthaScreen Eu kinase assay
Chain of Epithelial discoidin domain-containing receptor 1 (Q08345 whole entry, the tested form may be a part): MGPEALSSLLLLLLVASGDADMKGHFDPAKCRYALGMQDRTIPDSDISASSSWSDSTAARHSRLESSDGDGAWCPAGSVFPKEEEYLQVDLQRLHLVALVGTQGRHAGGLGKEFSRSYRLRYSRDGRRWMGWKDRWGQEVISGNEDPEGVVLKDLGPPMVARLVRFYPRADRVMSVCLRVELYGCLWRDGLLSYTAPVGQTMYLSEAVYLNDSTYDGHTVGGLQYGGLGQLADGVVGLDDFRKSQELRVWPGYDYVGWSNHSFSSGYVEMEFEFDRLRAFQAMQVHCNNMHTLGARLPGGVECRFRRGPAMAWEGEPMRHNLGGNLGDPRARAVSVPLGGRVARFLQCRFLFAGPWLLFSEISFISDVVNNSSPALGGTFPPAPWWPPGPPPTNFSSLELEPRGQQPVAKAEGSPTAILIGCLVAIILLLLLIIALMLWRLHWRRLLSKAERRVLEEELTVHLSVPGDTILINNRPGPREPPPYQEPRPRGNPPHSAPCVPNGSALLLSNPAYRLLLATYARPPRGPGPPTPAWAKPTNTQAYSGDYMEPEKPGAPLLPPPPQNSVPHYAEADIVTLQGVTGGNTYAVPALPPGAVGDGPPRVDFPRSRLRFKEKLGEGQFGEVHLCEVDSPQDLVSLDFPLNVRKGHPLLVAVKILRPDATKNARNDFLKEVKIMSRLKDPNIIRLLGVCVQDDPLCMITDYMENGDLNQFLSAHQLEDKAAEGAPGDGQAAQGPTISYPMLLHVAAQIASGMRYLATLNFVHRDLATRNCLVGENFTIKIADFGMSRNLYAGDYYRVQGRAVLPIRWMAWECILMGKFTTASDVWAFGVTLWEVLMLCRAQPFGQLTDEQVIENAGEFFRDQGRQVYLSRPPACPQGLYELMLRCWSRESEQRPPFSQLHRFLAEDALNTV

[2] = molecular target: Calcium/calmodulin-dependent protein kinase type 1D (Homo sapiens, UniProt Q8IU85); assay: Binding affinity to wild-type human partial length CAMK1D (M1 to K299 residues) expressed in bacterial expression system after 1 hr by Kinomescan method
Chain of Calcium/calmodulin-dependent protein kinase type 1D (Q8IU85 whole entry, the tested form may be a part): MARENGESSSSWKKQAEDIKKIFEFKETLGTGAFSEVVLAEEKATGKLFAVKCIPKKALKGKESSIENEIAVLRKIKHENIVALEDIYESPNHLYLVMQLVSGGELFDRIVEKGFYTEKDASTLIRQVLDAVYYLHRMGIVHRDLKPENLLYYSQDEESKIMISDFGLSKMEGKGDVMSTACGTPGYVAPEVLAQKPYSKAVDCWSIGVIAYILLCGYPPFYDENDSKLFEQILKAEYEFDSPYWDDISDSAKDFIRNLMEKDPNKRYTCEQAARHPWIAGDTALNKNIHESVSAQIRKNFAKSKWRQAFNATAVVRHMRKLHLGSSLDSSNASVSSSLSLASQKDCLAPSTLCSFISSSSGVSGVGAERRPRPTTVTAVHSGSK
How it was run: (§1)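 KINOMEscan binding; Kd determined for DDR1 and the off-target kinases DDR2, CAMK1D, CLK4 and TTK.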

[3] = molecular target: Dual specificity protein kinase CLK4 (Homo sapiens, UniProt Q9HAZ1); assay: Binding affinity to wild-type human partial length CLK4 (R135 to K481 residues) expressed in bacterial expression system after 1 hr by Kinomescan method; how it was run: as §1
Chain of Dual specificity protein kinase CLK4 (Q9HAZ1 whole entry, the tested form may be a part): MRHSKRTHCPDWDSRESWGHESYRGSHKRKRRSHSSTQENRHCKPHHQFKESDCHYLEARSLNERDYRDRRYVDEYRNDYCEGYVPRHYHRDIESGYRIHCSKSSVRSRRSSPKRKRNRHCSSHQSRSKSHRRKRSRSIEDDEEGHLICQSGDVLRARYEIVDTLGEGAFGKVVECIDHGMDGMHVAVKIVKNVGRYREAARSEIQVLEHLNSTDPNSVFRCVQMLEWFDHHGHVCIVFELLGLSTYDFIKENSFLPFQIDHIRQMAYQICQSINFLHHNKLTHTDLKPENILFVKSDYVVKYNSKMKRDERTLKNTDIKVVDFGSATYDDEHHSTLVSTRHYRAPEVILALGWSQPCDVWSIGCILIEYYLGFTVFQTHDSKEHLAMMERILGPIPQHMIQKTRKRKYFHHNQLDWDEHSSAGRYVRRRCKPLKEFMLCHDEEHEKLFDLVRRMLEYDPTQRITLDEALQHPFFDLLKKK

NCI-H1299 [4] = assay: Inhibition of colony formation in human H1299 cells assessed as reduction in number of colonies measured after 10 days by crystal violet staining based assay; type: functional, cell-based
How it was run: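 Colony formation in H1299 cells under continuous compound treatment for 10 days; colony number quantified and IC50 derived from dose-response.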

NCI-H1299 [5] = assay: Antiinvasive activity against human H1299 cells at 1.25 uM after 24 hrs by crystal violet staining based transwell assay relative to control; type: functional; details: NCI-H1299, 24 h
How it was run: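 H1299 NSCLC cells; transwell invasion assay over 24 h with compound at 1.25, 2.5 and 5.0 μM; invasion expressed relative to blank control.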

- pIC50 [1]: 7.62
- pKd [2]: < 6.00
- pKd [3]: < 6.00
- pIC50 (NCI-H1299 [4]; NCI-H1299, 240 h): 7.34
SMILES: CCc1ccc(C(=O)Nc2cc(F)cc(C(F)(F)F)c2)cc1-c1cc(C)cc(-c2cnc3cnccn23)c1
- inhibition (NCI-H1299 [4]): Dose-dependent effect
- inhibition at 1.25 µM (NCI-H1299 [5]): 17%
